In ChEMBL document CHEMBL1138913, “Synthesis, structure analysis, and antitumor activity of 3,6-disubstituted-1,4-dihydro-1,2,4,5-tetrazine derivatives” (2006) one finds Activity data, which are given here for one compound.

Common to all, as to type: functional
Assay [1] concerns HL-60. Briefly: Antiproliferative activity against human HL60 cell line at 10 umol/L by MTT method. Summed up: (§1)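 P-388 and HL-60 cells were tested in vitro by MTT assay over five tenfold concentrations from 10^-4 to 10^-8 mol/L. Each value is the percent inhibition ratio of cancer cell growth at that concentration.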
(In general: Tetrazolium assays rely on reduction of a dye to a coloured formazan, in cell work by metabolically active cells.)

Assay [2] deals with P388. Briefly: Antiproliferative activity against mouse P388 cell line at 0.1 umol/L by MTT method. Summed up:
as §1

The test system of assay [3] is Bel-7402. The assay can be described thus: Antiproliferative activity against human BEL-7402 cell line at 0.01 umol/L by SRB method. In short, it runs like this: (§2)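 Growth inhibition of A-549 and BEL-7402 cells was measured in vitro by sulforhodamine B (SRB) staining. Compounds were tested across five tenfold concentrations from 10^-4 to 10^-8 mol/L, and each value is reported as the percent inhibition ratio of cell growth at that concentration.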
In general terms: The SRB assay estimates cell density from bound dye.

The test system of assay [4] is A549. The assay can be described thus: Antiproliferative activity against human A549 cell line at 0.01 umol/L by SRB method. Summed up: as §2
Assay [5] has as its system P388. The assay can be described thus: Antiproliferative activity against mouse P388 cell line at 0.01 umol/L by MTT method. In short, it runs like this: as §1
Assay [6] concerns A549. Briefly: Antiproliferative activity against human A549 cell line at 10 umol/L by SRB method. Summed up:
as §2

Assay [7] deals with P388. Briefly: Antiproliferative activity against mouse P388 cell line at 10 umol/L by MTT method. Summed up: as §1
Assay [8] concerns A549. The assay can be described thus: Antiproliferative activity against human A549 cell line at 1 umol/L by SRB method. Summed up:
as §2

The test system of assay [9] is P388. Briefly: Antiproliferative activity against mouse P388 cell line at 100 umol/L by MTT method. In short, it runs like this: as §1
For assay [10], the system named is Bel-7402. Briefly: Antiproliferative activity against human BEL-7402 cell line at 1 umol/L by SRB method. In short, it runs like this: as §2
In assay [11] the test system is Bel-7402. Briefly: Antiproliferative activity against human BEL-7402 cell line at 0.1 umol/L by SRB method. In short, it runs like this: as §2
In assay [12] the test system is HL-60. Briefly: Antiproliferative activity against human HL60 cell line at 0.1 umol/L by MTT method. In short, it runs like this:
as §1

In assay [13] the test system is HL-60. Briefly: Antiproliferative activity against human HL60 cell line at 0.01 umol/L by MTT method. Summed up:
as §1

The test system of assay [14] is A549. The assay can be described thus: Antiproliferative activity against human A549 cell line at 0.1 umol/L by SRB method. In short, it runs like this: as §2
Assay [15] deals with HL-60. Briefly: Antiproliferative activity against human HL60 cell line at 100 umol/L by MTT method. Summed up: as §1
Assay [16] has as its system Bel-7402. Briefly: Antiproliferative activity against human BEL-7402 cell line at 100 umol/L by SRB method. Summed up:
as §2

For assay [17], the system named is A549. Briefly: Antiproliferative activity against human A549 cell line at 100 umol/L by SRB method. Summed up:
as §2

Assay [18] relates to P388. The assay can be described thus: Antiproliferative activity against mouse P388 cell line at 1 umol/L by MTT method. Summed up:
as §1

For assay [19], the system named is Bel-7402. The assay can be described thus: Antiproliferative activity against human BEL-7402 cell line at 10 umol/L by SRB method. In short, it runs like this:
as §2

Assay [20] relates to HL-60. The assay can be described thus: Antiproliferative activity against human HL60 cell line at 1 umol/L by MTT method. In short, it runs like this:
as §1

Molecules are shown by their SMILES.

As for `Clc1ccc(Cc2nnc(Cc3ccc(Cl)cc3)nn2)cc1`, the Activity is listed as 22.3% in the assay with HL-60 [1]; 1.1% in the assay with P388 [2]; 6% in the assay on Bel-7402 [3]; 0% in the assay on A549 [4]; 8.7% in the assay with P388 [5]; 29.1% in the assay on A549 [6]. In addition, the Activity is on record as 57.1% in the assay on P388 [7]; 9.3% with A549 [8]; 65.8% in the assay on P388 [9]; 0% in the assay on Bel-7402 [10]; 0% in the assay with Bel-7402 [11]; 21.1% in the assay with HL-60 [12]. The Activity in the assay with HL-60 [13] is 7.6%; with A549 [14], 8.9%; with HL-60 [15] it was 85.4%; in the assay with Bel-7402 [16], 61.2%; in the assay with A549 [17], 58.4%; in the assay with P388 [18] it was 13.1%. In addition, the Activity in the assay on Bel-7402 [19] came to 0%; with HL-60 [20], 13.5%.
